Laboratory results reported in ChEMBL document CHEMBL1150379, “Synthesis and antiproliferative activity of imidazole and imidazoline analogs for melanoma” (Bioorg Med Chem Lett, 2008).

How the values were obtained:
[1] = Antiproliferative activity against mouse B16-F1 cells after 48 hrs by SRB assay; type: functional, cell-based; settings: B16-F1, 48 h
Outline: (§1)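 Cells seeded in round-bottom 96-well plates and exposed to a wide range of concentrations for 48 h. Fixed with 10% trichloroacetic acid, washed five times with water, air-dried overnight, then stained with sulforhodamine B. Total protein read at 560 nm. IC50 is the concentration inhibiting growth by 50% relative to DMSO-treated controls, obtained by nonlinear regression.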

A-375 = experiment: Antiproliferative activity against human A375 cells after 48 hrs by SRB assay; type: functional, cell-based; settings: A-375, 48 h; outline: as §1
[2] = Antiproliferative activity against fibroblast cells after 48 hrs by SRB assay; type: cell-based; outline: as §1

Row | IC50 (A-375) | Structure (SMILES) | IC50 [1] | IC50 [2]
1 | 16.1 µM | CCCCCCCCC/C=C/CCCCCCCNC(=O)c1c[nH]c(-c2ccccc2)n1 | 31.6 µM | 23.9 µM
2 | 191 µM | CCCCCCCCCCCCCCCCNC(=O)[C@@H]1CSC(Cc2ccc(NC(C)=O)cc2)N1 (stereo partly specified) | 171 µM | > 100 µM
3 | 4.1 µM | CCCCCCCCCCCCCCCCNC(=O)[C@@H]1CNC(c2cc(OC)c(OC)c(OC)c2)=N1 | 3.8 µM | 13.3 µM
4 | 13.7 µM | CCCCCCCCCCCCCCCCNC(=O)[C@H]1CC[C@@H](c2ccccc2)N1 | 11.5 µM | 46.6 µM
5 | 8.3 µM | CCCCCCCCC/C=C/CCCCCCCNC(=O)[C@@H]1CNC(c2ccccc2)=N1 | 12 µM | 24.6 µM
6 | 21.2 µM | CCCCCCCCC/C=C/CCCCCCCNC(=O)[C@@H]1CSC(C(C)c2ccccc2)N1 (stereo partly specified) | 16.5 µM | 237 µM
7 | 18.7 µM | CCCCCCCCCCCCCCNC(=O)c1c[nH]c(-c2ccccc2)n1 | 38.2 µM | 42.7 µM
8 | 10.5 µM | CCCCCCCCCCCCCCCCNC(=O)[C@@H]1CNC(c2ccccc2)=N1 | 5.7 µM | 59.6 µM
9 | 20.7 µM | CCCCCCCCCCCCCCCCCCNC(=O)c1c[nH]c(-c2ccccc2)n1 | > 30 µM | 47.4 µM
10 | 5.4 µM | CNC(=O)c1cc(Oc2ccc(NC(=O)Nc3ccc(Cl)c(C(F)(F)F)c3)cc2)ccn1 [SORAFENIB] | 4.9 µM | 15.1 µM
11 | 7.1 µM | CCCCCCCCCCCCCCNC(=O)[C@@H]1CNC(c2ccccc2)=N1 | 7.2 µM | 17.3 µM
12 | 16.5 µM | CCCCCCCCCCCCCCCCNC(=O)c1c[nH]c(-c2ccccc2)n1 | 39.7 µM | 27.9 µM
13 | 10.3 µM | CCCCCCCCC/C=C/CCCCCCCNC(=O)[C@@H]1CSC(Cc2ccccc2)N1 (stereo partly specified) | 11.6 µM | 15.5 µM
14 | 3.9 µM | CCCCCCCCCCCCCCCCNC(=O)[C@@H]1CNC(Cc2cc(OC)c(OC)c(OC)c2)=N1 | 4 µM | 15.8 µM
15 | 6.1 µM | CC(=O)Nc1ccc(CC2N[C@H](C(=O)Nc3ccc4c(c3)Cc3ccccc3-4)CS2)cc1 (stereo partly specified) | 4 µM | 15.3 µM
16 | 174 µM | O=C(Nc1ccc2c(c1)Cc1ccccc1-2)[C@@H]1CSC(Cc2ccccc2)N1 (stereo partly specified) | 118 µM | > 100 µM
17 | 54.3 µM | CCCCCCCCCCCCCCCCCCNC(=O)[C@@H]1CNC(c2ccccc2)=N1 | 50.5 µM | 111 µM
18 | > 20 µM | COc1cc(C2=N[C@H](C(=O)N(C)OC)CN2)cc(OC)c1OC | > 20 µM | > 20 µM
19 | 8.1 µM | CCCCCCCCCCCCCCCCNC(=O)[C@@H]1CSC(Cc2ccccc2)N1 (stereo partly specified) | 6.5 µM | 15.3 µM
20 | > 30 µM | O=C(Nc1ccc(Br)cc1)c1c[nH]c(-c2ccccc2)n1 | > 30 µM | 
21 | > 100 µM | CN(C)/N=N/c1[nH]cnc1C(N)=O [DACARBAZINE] | > 100 µM | 
22 | > 30 µM | CCCCCCCCCCNC(=O)c1c[nH]c(-c2ccccc2)n1 | > 30 µM | 
23 | > 30 µM | CCCCCCCCCCCCNC(=O)c1c[nH]c(-c2ccccc2)n1 | 30 µM | 
24 | 13.1 µM | CCCCCCCCCCCCCCCCNC(=O)[C@@H]1CSC(C(C)c2ccccc2)N1 (stereo partly specified) | 12.2 µM | 55.7 µM
25 | 4.6 µM | CCCCCCCCCCCCCCCCNC(=O)[C@@H]1CNC(c2ccc(NC(C)=O)cc2)=N1 | 2.4 µM | 14.8 µM
